pIC50: −log10 of the molar value. Converted amounts (≈) assume the structure as drawn.

The subject of assay [1] is Herpesviridae sp. In words: Antiviral activity against Herpes simplex virus assessed as inhibition of viral replication at 10 uM relative to control. The format is functional.
Assay [2] relates to Staphylococcus aureus. The experiment in a line: Antimicrobial activity against methicillin-resistant Staphylococcus aureus isolate shhs-A1 by two-fold serial dilution method. The format is functional. In short, it runs like this:
(§1)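 MIC by 2-fold serial broth dilution in Mueller-Hinton broth, following CLSI standard methods; panel run alongside S. aureus ATCC 29213 and E. faecalis ATCC 29212.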

Assay [3] has as its system Enterococcus faecalis. The experiment in a line: Antimicrobial activity against Enterococcus faecalis ATCC 29212 by two-fold serial dilution method. The format is functional. The essentials: as §1
The subject of assay [4] is Staphylococcus aureus. In words: Antimicrobial activity against methicillin-resistant Staphylococcus aureus isolate 1862 by two-fold serial dilution method. The format is functional. In short, it runs like this: as §1
Assay [5] concerns Vesicular stomatitis virus. In words: Antiviral activity against Vesicular stomatitis virus infected in African green monkey Vero cells after 16 hrs by fluorescence microscopy. The format is functional, organism-based.
The test system of assay [6] is Staphylococcus aureus. In words: Antimicrobial activity against methicillin-resistant Staphylococcus aureus isolate 699 by two-fold serial dilution method. The assay is classed as functional. In short, it runs like this: as §1
The test system of assay [7] is Staphylococcus aureus. In words: Antimicrobial activity against Staphylococcus aureus ATCC 29213 by two-fold serial dilution method. The assay is classed as functional. The essentials:
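MIC measured by 2-fold serial broth dilution in Mueller-Hinton broth, following CLSI standard methods.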

Broadly, the inhibition is the drop in the measured response relative to a control, in per cent. On to `C[C@H]1CC/C(O)=C2/C(=O)O[C@@]34C=C[C@]5(C1=O)[C@H](O)[C@@](C)(O[C@]235)[C@@H](C)C4`, for which the inhibition at 10 µM in assay [1] was determined as 31%.
As usually defined, the MIC is the lowest concentration that inhibits growth of the organism. Broadly, the pIC50 is the IC50 on a negative log10 scale, so that one unit is a factor of ten. Turning to `C[C@H]1CC/C(O)=C2/C(=O)O[C@]34C[C@H](C)[C@]5(C)O[C@]23[C@H](C1=O)[C@@H](S[C@H]1[C@H]2[C@H](O)[C@@]3(C)O[C@@]67/C(=C(/O)CC[C@H](C)C(=O)[C@H]16)C(=O)O[C@@]27C[C@@H]3C)[C@H]4[C@@H]5O`, the minimal inhibitory concentration (MIC) in assay [2] came out at 16 µg/mL (≈ 22 µM); in assay [3], 32 µg/mL (≈ 44 µM); in assay [4], 16 µg/mL (≈ 22 µM); in assay [6], 16 µg/mL (≈ 22 µM); in assay [7], 32 µg/mL (≈ 44 µM). Further, the pIC50 in assay [5] was 4.62.
As for `C[C@H]1CCC(=O)C2=C3O[C@@]4(C)[C@@H](C)C[C@]3(OC2=O)[C@@H]([C@H](S[C@H]2[C@H]3[C@H](O)[C@@]5(C)O[C@@]67/C(=C(/O)CC[C@H](C)C(=O)[C@H]26)C(=O)O[C@@]37C[C@@H]5C)CC1=O)[C@@H]4O`, the MIC was 16 µg/mL (≈ 22 µM) in assay [2]; 32 µg/mL (≈ 44 µM) in assay [3]; 16 µg/mL (≈ 22 µM) in assay [4]; 16 µg/mL (≈ 22 µM) in assay [6]; 32 µg/mL (≈ 44 µM) in assay [7]. This compound gave a pIC50 in assay [5] of 4.72.
With `CC1(C)S[C@@H]2[C@H](NC(=O)[C@H](N)c3ccccc3)C(=O)N2[C@H]1C(=O)O` [AMPICILLIN], the MIC is 64 µg/mL (≈ 183 µM) in assay [2]; 16 µg/mL (≈ 45.8 µM) in assay [3]; 0.125 µg/mL (≈ 0.358 µM) in assay [4]; 4 µg/mL (≈ 11.4 µM) in assay [6]; 0.25 µg/mL (≈ 0.715 µM) in assay [7].
As for `CN[C@H](CC(C)C)C(=O)N[C@H]1C(=O)N[C@@H](CC(N)=O)C(=O)N[C@H]2C(=O)N[C@H]3C(=O)N[C@H](C(=O)N[C@H](C(=O)O)c4cc(O)cc(O)c4-c4cc3ccc4O)[C@H](O)c3ccc(c(Cl)c3)Oc3cc2cc(c3O[C@@H]2O[C@H](CO)[C@@H](O)[C@H](O)[C@H]2O[C@H]2C[C@](C)(N)[C@H](O)[C@H](C)O2)Oc2ccc(cc2Cl)[C@H]1O` [VANCOMYCIN], the MIC is 0.25 µg/mL (≈ 0.173 µM) in assay [3], 0.125 µg/mL (≈ 0.0863 µM) in assay [4], 0.125 µg/mL (≈ 0.0863 µM) in assay [6] and 0.25 µg/mL (≈ 0.173 µM) in assay [7].

The values above are taken from ChEMBL document CHEMBL4196137, “Abyssomicin Monomers and Dimers from the Marine-Derived Streptomyces koyangensis SCSIO 5802” (J Nat Prod, 2018).
